Results as given in ChEMBL document CHEMBL1133492, “Design, synthesis, and biological evaluation of fluoronitrophenyl substituted folate analogues as potential inhibitors of GAR transformylase and AICAR transformylase” (Bioorg Med Chem Lett, 2000).
Activity calls are given as the source filed them. The rule behind the calls is not given here.

Legend:
CCRF-CEM [1] = experiment: Cytotoxicity in the absence of hypoxanthine and presence of thymidine against CCRF-CEM cell line; type: functional, cell-based; conditions: Homo sapiens
Method in brief: (§1)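 CCRF-CEM cells were grown in purine- and pyrimidine-free medium, with thymidine and/or hypoxanthine added or omitted as each line specifies. The cytotoxic potency was reported as an IC50 (µM).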

CCRF-CEM [2] = experiment: Cytotoxicity in the absence of thymidine and hypoxanthine against CCRF-CEM cell line; type: functional, cell-based; conditions: Homo sapiens; method in brief: as §1
CCRF-CEM [3] = experiment: Cytotoxicity in the absence of thymidine and presence of hypoxanthine against CCRF-CEM cell line; type: functional, cell-based; conditions: Homo sapiens; method in brief: as §1
CCRF-CEM [4] = experiment: Cytotoxicity in the presence of thymidine and hypoxanthine against CCRF-CEM cell line; type: functional, cell-based; conditions: Homo sapiens; method in brief: as §1
[5] = target: T1, Trifunctional purine biosynthetic protein adenosine-3 (Homo sapiens) (UniProt P22102); experiment: In vitro inhibitory activity against Glycinamide ribonucleotide transformylase (GAR Tfase) after 6 hr at 250 uM; type: functional
T1 sequence (whole entry): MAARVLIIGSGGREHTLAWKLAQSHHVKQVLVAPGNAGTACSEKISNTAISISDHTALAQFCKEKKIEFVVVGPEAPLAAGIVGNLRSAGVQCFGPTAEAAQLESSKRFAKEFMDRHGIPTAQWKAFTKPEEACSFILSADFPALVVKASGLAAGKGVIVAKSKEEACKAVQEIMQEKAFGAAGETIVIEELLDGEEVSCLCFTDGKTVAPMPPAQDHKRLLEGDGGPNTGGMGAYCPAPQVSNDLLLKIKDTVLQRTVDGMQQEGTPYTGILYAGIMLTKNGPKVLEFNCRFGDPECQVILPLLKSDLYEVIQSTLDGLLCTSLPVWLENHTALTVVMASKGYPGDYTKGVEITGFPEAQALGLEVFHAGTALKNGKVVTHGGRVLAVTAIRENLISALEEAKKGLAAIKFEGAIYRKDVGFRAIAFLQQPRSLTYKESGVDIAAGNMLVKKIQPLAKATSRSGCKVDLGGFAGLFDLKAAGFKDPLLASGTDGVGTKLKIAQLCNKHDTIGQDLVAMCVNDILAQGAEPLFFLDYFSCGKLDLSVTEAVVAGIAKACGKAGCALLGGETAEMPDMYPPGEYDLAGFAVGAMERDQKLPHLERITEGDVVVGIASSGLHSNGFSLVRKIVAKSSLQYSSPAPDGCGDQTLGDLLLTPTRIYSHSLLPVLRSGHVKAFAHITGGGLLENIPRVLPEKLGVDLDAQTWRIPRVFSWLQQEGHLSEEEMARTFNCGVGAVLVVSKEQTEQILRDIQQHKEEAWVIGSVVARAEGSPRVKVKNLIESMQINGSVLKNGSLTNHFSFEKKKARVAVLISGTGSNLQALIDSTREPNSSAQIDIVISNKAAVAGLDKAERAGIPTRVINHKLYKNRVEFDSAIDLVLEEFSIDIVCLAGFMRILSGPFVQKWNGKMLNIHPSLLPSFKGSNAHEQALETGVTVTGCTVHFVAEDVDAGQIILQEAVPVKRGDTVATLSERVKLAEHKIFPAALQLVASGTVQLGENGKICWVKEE

[6] = target: T1, Trifunctional purine biosynthetic protein adenosine-3 (Homo sapiens); experiment: In vitro inhibitory activity against Glycinamide ribonucleotide transformylase (GAR Tfase) after 30 min at 250 uM; Not active
[7] = target: T1, Trifunctional purine biosynthetic protein adenosine-3 (Homo sapiens); experiment: In vitro inhibitory activity against Glycinamide ribonucleotide transformylase (GAR Tfase) after 3 min at 250 uM; Not active
[8] = target: Bifunctional purine biosynthesis protein ATIC (Homo sapiens, UniProt P31939); experiment: In vitro inhibitory activity against Aminoimidazole carboxamide ribonucleotide transformylase after 12 hr at 250 uM; Not active
Bifunctional purine biosynthesis protein ATIC, sequence (P31939 whole entry, looked up): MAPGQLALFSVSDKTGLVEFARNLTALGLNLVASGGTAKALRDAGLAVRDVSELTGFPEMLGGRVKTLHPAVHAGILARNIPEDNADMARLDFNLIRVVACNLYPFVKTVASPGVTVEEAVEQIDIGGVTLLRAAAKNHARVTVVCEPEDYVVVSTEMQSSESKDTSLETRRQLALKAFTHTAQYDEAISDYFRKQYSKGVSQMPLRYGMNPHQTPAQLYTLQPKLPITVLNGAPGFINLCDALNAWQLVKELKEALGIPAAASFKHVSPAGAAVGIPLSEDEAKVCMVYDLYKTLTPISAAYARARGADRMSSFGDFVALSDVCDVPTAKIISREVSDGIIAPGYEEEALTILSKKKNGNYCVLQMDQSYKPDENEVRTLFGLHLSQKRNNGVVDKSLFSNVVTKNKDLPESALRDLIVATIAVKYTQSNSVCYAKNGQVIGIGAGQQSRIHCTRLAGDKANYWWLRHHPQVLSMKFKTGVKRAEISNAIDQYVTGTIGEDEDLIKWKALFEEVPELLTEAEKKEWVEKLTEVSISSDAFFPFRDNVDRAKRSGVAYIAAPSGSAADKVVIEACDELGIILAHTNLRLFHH

Nc1nc(N)c(CCCNc2ccc([N+](=O)[O-])c(F)c2F)c(O)n1 gave an IC50 (CCRF-CEM [1]) of 68 µM, an IC50 (CCRF-CEM [2]) of 76 µM and an IC50 (CCRF-CEM [3]) of 76 µM. For the same molecule, the IC50 (CCRF-CEM [4]) was 73 µM, the inhibition [5] was 59% and the inhibition [6] was “inactive”. The inhibition [7] was “inactive” and the inhibition [8] was “inactive”.
